Several values for one entry are separate records, joined by “and”; a condition that tells them apart may be missing. Identical values can stand only once. Entries after “also recorded” stand apart in the source; their conditions may differ. Like-named read-outs stand apart in the source and are kept apart here.
Assays:
hH1R = hH1R (Homo sapiens, UniProt P35367); test: biochemical; format: binding
hH2R [1] = target: T1, hH2R (Homo sapiens, UniProt P25021); format: binding; conditions: for difference in pKi (H2R) over pKi (H1,3,4R): hH2R selectivity from radioligand binding
T1 sequence (P25021 whole entry): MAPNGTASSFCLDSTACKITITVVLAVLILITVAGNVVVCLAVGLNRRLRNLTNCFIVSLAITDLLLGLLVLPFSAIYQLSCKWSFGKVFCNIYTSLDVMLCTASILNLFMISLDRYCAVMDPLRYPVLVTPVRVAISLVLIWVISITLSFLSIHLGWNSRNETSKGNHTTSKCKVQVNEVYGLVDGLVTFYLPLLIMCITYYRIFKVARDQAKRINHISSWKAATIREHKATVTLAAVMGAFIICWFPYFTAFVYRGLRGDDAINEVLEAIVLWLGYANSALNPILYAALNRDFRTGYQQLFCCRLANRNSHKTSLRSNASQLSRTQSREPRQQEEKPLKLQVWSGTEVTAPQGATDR
T1 sequence (P63092 1-380 isoform P63092-2 partner): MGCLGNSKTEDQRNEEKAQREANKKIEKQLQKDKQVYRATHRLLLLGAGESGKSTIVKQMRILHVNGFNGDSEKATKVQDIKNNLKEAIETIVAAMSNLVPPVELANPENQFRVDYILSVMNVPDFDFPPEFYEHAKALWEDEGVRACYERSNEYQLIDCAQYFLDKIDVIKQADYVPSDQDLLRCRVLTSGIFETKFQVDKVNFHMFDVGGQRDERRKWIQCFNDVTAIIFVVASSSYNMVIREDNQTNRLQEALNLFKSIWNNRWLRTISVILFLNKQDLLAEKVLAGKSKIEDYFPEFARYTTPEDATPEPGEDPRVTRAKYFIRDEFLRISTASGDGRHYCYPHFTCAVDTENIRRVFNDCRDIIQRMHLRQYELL

hH3R [2] = target: T2, hH3R (Homo sapiens, UniProt Q9Y5N1); test: Radioligand competition binding with [3H]Nα-methylhistamine, Sf9 cell membranes
T2 sequence (Q9Y5N1 whole entry): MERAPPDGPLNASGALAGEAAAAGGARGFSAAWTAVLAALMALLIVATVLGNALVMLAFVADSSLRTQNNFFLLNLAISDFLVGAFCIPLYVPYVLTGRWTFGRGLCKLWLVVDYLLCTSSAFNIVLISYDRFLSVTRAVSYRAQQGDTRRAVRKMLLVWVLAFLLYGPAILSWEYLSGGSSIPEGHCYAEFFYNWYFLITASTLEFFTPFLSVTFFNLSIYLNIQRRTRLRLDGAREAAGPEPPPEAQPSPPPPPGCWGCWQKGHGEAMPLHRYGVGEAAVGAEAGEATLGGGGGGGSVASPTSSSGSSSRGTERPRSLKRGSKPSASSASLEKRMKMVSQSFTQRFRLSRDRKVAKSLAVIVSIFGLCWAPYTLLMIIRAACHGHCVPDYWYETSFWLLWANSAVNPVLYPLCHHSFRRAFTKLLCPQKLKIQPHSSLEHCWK

hH4R [3] = target: T3, hH4R (Homo sapiens, UniProt Q9H3N8); test: Radioligand competition binding with [3H]histamine, Sf9 cell membranes
T3 sequence (Q9H3N8 whole entry): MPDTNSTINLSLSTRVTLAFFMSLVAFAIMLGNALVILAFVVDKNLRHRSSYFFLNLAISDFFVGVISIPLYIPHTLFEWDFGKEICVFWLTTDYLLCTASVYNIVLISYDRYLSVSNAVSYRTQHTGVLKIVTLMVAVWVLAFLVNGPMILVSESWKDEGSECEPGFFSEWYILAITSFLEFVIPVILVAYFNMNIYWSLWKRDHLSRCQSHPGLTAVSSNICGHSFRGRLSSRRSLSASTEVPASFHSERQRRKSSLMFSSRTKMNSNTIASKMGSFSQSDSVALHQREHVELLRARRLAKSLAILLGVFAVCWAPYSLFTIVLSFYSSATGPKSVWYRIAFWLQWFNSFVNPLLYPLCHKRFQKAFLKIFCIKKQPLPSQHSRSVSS

hH2R [4] = target: T1, hH2R; test: [35S]GTPγS binding assay, Sf9 cell membranes; format: biochemical
hH3R [5] = target: T2, hH3R; test: [35S]GTPγS binding assay, Sf9 cell membranes; format: biochemical
hH4R [6] = target: T3, hH4R; test: [35S]GTPγS binding assay, Sf9 cell membranes; format: biochemical
gpH2R [7] = target: T4, gpH2R (Cavia porcellus, UniProt P47747); test: biochemical; format: biochemical, guinea pig
Target sequence in this assay (P47747 whole entry): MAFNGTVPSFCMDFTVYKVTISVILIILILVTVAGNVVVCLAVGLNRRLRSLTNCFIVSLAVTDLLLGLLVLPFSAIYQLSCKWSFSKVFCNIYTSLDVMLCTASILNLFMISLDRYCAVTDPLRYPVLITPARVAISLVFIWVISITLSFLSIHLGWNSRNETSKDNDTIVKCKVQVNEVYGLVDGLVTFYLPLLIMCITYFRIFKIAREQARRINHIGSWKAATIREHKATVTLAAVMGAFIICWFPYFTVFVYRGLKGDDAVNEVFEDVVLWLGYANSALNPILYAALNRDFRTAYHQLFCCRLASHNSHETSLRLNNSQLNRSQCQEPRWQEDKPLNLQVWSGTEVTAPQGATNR
Target sequence in this assay (P63092 1-380 isoform P63092-2 partner): as the sequence (P63092 1-380 isoform P63092-2 partner) above

rH2R = rH2R (Rattus norvegicus, UniProt P25102); test: [35S]GTPγS binding assay, Sf9 cell membranes; format: biochemical
Chain of rH2R (P25102 whole entry): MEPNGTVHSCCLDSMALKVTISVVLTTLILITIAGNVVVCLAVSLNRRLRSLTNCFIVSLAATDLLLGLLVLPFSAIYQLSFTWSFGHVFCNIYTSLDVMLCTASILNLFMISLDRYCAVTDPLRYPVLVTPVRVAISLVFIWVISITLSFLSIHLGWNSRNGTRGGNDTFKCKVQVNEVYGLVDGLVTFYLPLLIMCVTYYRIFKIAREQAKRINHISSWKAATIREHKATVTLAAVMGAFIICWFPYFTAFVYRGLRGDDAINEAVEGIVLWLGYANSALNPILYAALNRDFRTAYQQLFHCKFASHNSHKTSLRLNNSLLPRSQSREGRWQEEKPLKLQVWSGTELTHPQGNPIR
Chain of rH2R (P63092 1-380 isoform P63092-2 partner): as the sequence (P63092 1-380 isoform P63092-2 partner) above

gpH1R = gpH1R (Cavia porcellus, UniProt P31389); test: Histamine H1 receptor assay on isolated guinea pig ileum
Chain of gpH1R (P31389 whole entry): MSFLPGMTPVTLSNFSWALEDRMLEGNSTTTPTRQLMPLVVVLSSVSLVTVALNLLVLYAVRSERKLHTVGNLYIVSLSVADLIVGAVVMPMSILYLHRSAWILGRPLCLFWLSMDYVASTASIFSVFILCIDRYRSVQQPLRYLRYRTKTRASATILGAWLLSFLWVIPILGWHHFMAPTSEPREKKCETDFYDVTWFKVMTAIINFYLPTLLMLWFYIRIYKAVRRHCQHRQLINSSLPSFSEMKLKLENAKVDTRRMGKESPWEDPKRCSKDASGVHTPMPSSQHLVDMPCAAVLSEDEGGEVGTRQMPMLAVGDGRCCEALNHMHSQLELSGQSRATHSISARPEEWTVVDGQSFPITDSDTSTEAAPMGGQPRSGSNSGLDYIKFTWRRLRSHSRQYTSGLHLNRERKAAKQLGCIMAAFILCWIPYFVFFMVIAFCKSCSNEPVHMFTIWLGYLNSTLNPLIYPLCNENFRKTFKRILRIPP

gpH2R [8] = target: T4, gpH2R; set-up: species or system guinea pig
Target sequence in this assay (P47747 whole entry): as the sequence (P47747 whole entry) above

[9] = Chemical stability in binding buffer, RP-HPLC analysis; format: physicochemical; conditions: binding buffer pH 7.4, 100 μM, room temperature, 12 months
Summary of the method: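 Test compounds (dimeric bisalkylguanidines) were held at 100 μM in binding buffer (12.5 mM MgCl2, 1 mM EDTA, 75 mM Tris/HCl, pH 7.4) at room temperature for 12 months.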

[10] = hH2R pKi, [3H]tiotidine (Kd […], c = 10 nM), mean ± SEM
[11] = hH3R pKi, [3H]Nα-methylhistamine (Kd 8.6 nM, c = 3 nM), mean ± SEM

Chain of hH1R (P35367 whole entry): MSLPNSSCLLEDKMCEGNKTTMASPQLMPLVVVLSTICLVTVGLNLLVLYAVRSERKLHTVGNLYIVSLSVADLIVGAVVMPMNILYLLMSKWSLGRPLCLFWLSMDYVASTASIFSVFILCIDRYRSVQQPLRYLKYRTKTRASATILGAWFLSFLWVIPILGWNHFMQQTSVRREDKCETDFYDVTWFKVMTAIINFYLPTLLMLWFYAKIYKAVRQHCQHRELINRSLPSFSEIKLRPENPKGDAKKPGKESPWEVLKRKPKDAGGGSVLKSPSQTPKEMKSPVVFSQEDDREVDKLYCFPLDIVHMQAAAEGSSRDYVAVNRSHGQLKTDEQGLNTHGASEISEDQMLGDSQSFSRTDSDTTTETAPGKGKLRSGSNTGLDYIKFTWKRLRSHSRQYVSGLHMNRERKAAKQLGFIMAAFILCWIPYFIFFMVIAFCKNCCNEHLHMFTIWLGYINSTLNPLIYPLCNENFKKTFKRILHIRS

SMILES | Ki (hH1R; hH1R pKi) [nM] | Ki (hH2R [1]; [10]) [nM] | Ki (hH3R [2]; [11]) [nM] | Ki (hH4R [3]; hH4R pKi) [nM] | EC50 (hH2R [4]) [nM] | hH2R Emax (hH2R [4]) | Kb (hH3R [5]) [nM] | hH3R Emax (hH3R [5]) | Kb (hH4R [6]) [nM] | hH4R Emax (hH4R [6]) | EC50 (gpH2R [7]) [nM] | gpH2R Emax (gpH2R [7]) | EC50 (rH2R) [nM] | rH2R Emax (rH2R) | Kb (gpH1R) [nM] | EC50 (gpH2R [8]) [nM] | gpH2R Emax (gpH2R [8]) | chemical stability [9] | difference in pKi (H2R) over pKi (H1,3,4R) (hH2R [1]) | further results
N=C(NCCCCCCCCCCCCNC(=N)NCCCc1c[nH]cn1)NCCCc1c[nH]cn1 [Compound 57, 1,1′-(Dodecane-1,12-diyl)bis{3-[3-(1H-imidazol-4-yl)propyl]guanidine}] | 355 | 38.9 | 16.2 | 20 | 53.7 | 0.52 ± 0.03 | 46.8 | 0 | 324000 | 0 | 29.5 | 0.89 ± 0.07 | 24.5 | 0.80 and 0.80 ± 0.03 | 123 | 7.76 | 0.63 and 0.63 ± 0.03 | excellent chemical stabilities; also recorded: no decomposition |  | gpH1R pA2 (gpH1R; guinea pig ileum, antagonism of histamine-induced contraction): 6.91
Cc1nc(N)sc1CCCNC(=N)NCCCCCCCCNC(=N)NCCCc1sc(N)nc1C [Compound 58, 1,1′-(Octane-1,8-diyl)bis{3-[3-(2-amino-4-methylthiazol-5-yl)propyl]guanidine}] | > 3160 | 46.8 |  |  | 245 | 0.33 ± 0.03 |  | 0 |  | 0 | 52.5 | 0.97 ± 0.06 | 148 | 0.70 ± 0.04 |  |  | 0.78 ± 0.01 | excellent chemical stabilities; also recorded: no decomposition | at least 1.5 log units | Ki (hH1R; Ki hH1R, bound stated): > 1000 nM; Ki (hH2R [1]; Ki hH2R, bound stated): < 100 nM; Ki (hH3R [2]; Ki hH3R, bound stated): > 1000 nM; Ki (hH4R [3]; Ki hH4R, bound stated): > 1000 nM
Cc1nc(N)sc1CCCNC(=N)NCCCCCCCCNC(=N)NCCCc1cnc(N)s1 [Compound 63, 1-[3-(2-Amino-4-methylthiazol-5-yl)propyl]-3-{8-[3-(3-(2-aminothiazol-5-yl)propyl)guanidino]octyl}guanidine] | > 3160 | 123 | 3980 | 7240 | 251 | 0.47 ± 0.03 | 21400 | 0 | 186000 | 0 | 46.8 | 1.02 and 1.02 ± 0.04 | 141 | 0.87 ± 0.02 | 1000 | 2.75 | 0.88 ± 0.03 |  | at least 1.5 log units | Emax (gpH2R [8]): 88%; potency relative to histamine (gpH2R [8]; gpH2R, atrium): 250 times
